Source: ChEMBL document CHEMBL1122031, “(+/-)-4-Aryl-4,5-dihydro-3H-1,3-benzodiazepines. 2. Nuclear-substituted analogues of (+/-)-4,5-dihydro-2,3-dimethyl-4-phenyl-3H-1,3-benzodiazepine and (+/-)-4,5-dihydro-2-ethyl-3-methyl-4-phenyl-3H-1,3-benzodiazepine as potential antidepressant agents” (1982)

What was measured:
Type in all cases: functional
Mus musculus [1] = organism: Mus musculus; assay: Evaluated for prevention of amphetamine aggregation toxicity in mice,
Mus musculus [2] = organism: Mus musculus; assay: Inhibition of pentylenetetrazole (PTZ)-induced lethality in mice
Mus musculus [3] = assay: Inhibition of tetrabenazine-induced ptosis (TBZ) in mice by peroral administration; conditions: po
Summary of the method: (§1)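 Mice dosed with the compound and scored for prevention of tetrabenazine-induced ptosis. ED₅₀ was derived by linear regression analysis and reported with 95% confidence limits.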

Rattus norvegicus = assay: Compound, administered intraperitoneally and was evaluated for potentiation of the 5-hydroxytryptophan-induced behavioral syndrome in pargyline pretreated rats; conditions: ip
Mus musculus [4] = assay: Compound, administered intraperitoneally and was evaluated for inhibition of pentylenetetrazole (PTZ)-induced lethality in mice; conditions: ip
Mus musculus [5] = assay: Compound, administered perorally and was evaluated for prevention of amphetamine aggregation toxicity in mice; conditions: po
Mus musculus [6] = assay: Evaluated for antidepressant activity by inhibition of tetrabenazine-induced ptosis (TBZ) in mice by ip administration; summary of the method: as §1

`CCC1=Nc2ccccc2CC(c2ccccc2)N1C` (centres undefined) was tested, and the ED50 (Mus musculus [1]) was > 20 mg/kg, the ED50 (Mus musculus [2]; Mus musculus, read-out: ED50) was > 40 mg/kg and the ED50 (Mus musculus [3]) was 1.6 mg/kg. For the same compound, the ED50 (Rattus norvegicus) was > 10 mg/kg.
For `COc1ccc(C2Cc3ccccc3N=C(C)N2C)cc1` (centres undefined), the ED50 (Mus musculus [4]) was > 40 mg/kg, the ED50 (Mus musculus [5]) was > 20 mg/kg and the ED50 (Mus musculus [3]) was 19.8 mg/kg.
With `CC1=Nc2ccccc2CC(c2ccccc2Cl)N1C` (centres undefined) the ED50 (Mus musculus [1]) was > 20 mg/kg, the ED50 (Mus musculus [2]; Mus musculus, read-out: ED50) was > 40 mg/kg and the ED50 (Mus musculus [6]) was > 5 mg/kg.
In the case of `CC1=Nc2ccccc2CC(c2ccccc2C)N1C` (centres undefined), the ED50 (Mus musculus [1]) is reported as > 20 mg/kg, the ED50 (Mus musculus [2]; Mus musculus, read-out: ED50) is reported as > 40 mg/kg and the ED50 (Mus musculus [3]) is reported as 5.5 mg/kg.
In the case of `CCC1=Nc2ccc(Cl)cc2CC(c2ccccc2)N1C` (centres undefined), the ED50 (Mus musculus [2]) is reported as >40 mg/kg, the ED50 (Mus musculus [2]; Mus musculus, read-out: ED50) is reported as > 20 mg/kg and the ED50 (Mus musculus [6]) is reported as ~20 mg/kg.
For `CCC1=Nc2ccc(Cl)cc2CC(c2ccccc2F)N1C` (centres undefined), the ED50 (Mus musculus [2]) was >20 mg/kg, the ED50 (Mus musculus [2]; Mus musculus, read-out: ED50) was > 40 mg/kg and the ED50 (Mus musculus [6]) was > 20 mg/kg.
`CC1=Nc2ccccc2CC(c2ccc(Cl)cc2)N1C` (centres undefined) was tested, and the ED50 (Mus musculus [1]) was > 20 mg/kg, the ED50 (Mus musculus [2]; Mus musculus, read-out: ED50) was > 40 mg/kg and the ED50 (Mus musculus [3]) was 0.52 mg/kg. For the same compound, the ED50 (Rattus norvegicus) was > 10 mg/kg.
With `CCC1=Nc2ccccc2CC(c2ccc(F)cc2)N1C` (centres undefined) the ED50 (Mus musculus [3]) was 8.4 mg/kg.
For `CC1=Nc2ccc(Cl)cc2CC(c2ccccc2)N1C` (centres undefined), the ED50 (Mus musculus [1]) was > 20 mg/kg, the ED50 (Mus musculus [2]; Mus musculus, read-out: ED50) was > 40 mg/kg and the ED50 (Mus musculus [6]) was ≥ 20 mg/kg.
`CC1=Nc2ccc(Cl)cc2CC(c2ccccc2F)N1C` (centres undefined) was tested, and the ED50 (Mus musculus [1]) was > 20 mg/kg, the ED50 (Mus musculus [2]; Mus musculus, read-out: ED50) was > 40 mg/kg and the ED50 (Mus musculus [6]) was > 20 mg/kg.
`CCC1=Nc2ccccc2CC(c2ccc(OC)c(OC)c2)N1C` (centres undefined) was tested, and the ED50 (Mus musculus [4]) was > 40 mg/kg, the ED50 (Mus musculus [5]) was > 20 mg/kg and the ED50 (Mus musculus [6]) was 8.2 mg/kg.
For `COc1ccc(C2Cc3ccccc3N=C(C)N2C)cc1OC` (centres undefined), the ED50 (Mus musculus [4]) was > 40 mg/kg, the ED50 (Mus musculus [5]) was > 20 mg/kg and the ED50 (Mus musculus [3]) was 5 mg/kg.
In the case of `CCC1=Nc2ccccc2CC(c2ccccc2F)N1C` (centres undefined), the ED50 (Mus musculus [1]) is reported as > 20 mg/kg, the ED50 (Mus musculus [2]; Mus musculus, read-out: ED50) is reported as > 40 mg/kg and the ED50 (Mus musculus [3]) is reported as 7 mg/kg.
In the case of `CC1=Nc2ccccc2CC(c2ccc(F)cc2)N1C` (centres undefined), the ED50 (Mus musculus [1]) is reported as > 20 mg/kg, the ED50 (Mus musculus [2]; Mus musculus, read-out: ED50) is reported as > 40 mg/kg and the ED50 (Mus musculus [3]) is reported as 3.6 mg/kg. The ED50 (Rattus norvegicus) was > 10 mg/kg.
`CCC1=Nc2ccccc2CC(c2ccc(OC)cc2)N1C` (centres undefined) was tested, and the ED50 (Mus musculus [4]) was > 40 mg/kg, the ED50 (Mus musculus [5]) was > 20 mg/kg and the ED50 (Mus musculus [3]) was 2.8 mg/kg.
`CCC1=Nc2ccccc2CC(c2ccccc2Cl)N1C` (centres undefined) was tested, and the ED50 (Mus musculus [3]) was 4.1 mg/kg.
In the case of `CCC1=Nc2ccccc2CC(c2ccc(Cl)cc2)N1C` (centres undefined), the ED50 (Mus musculus [2]; Mus musculus, read-out: ED50) is reported as > 20 mg/kg and the ED50 (Mus musculus [6]) is reported as < 5 mg/kg.
`CC1=Nc2ccccc2CC(c2ccc(C)cc2)N1C` (centres undefined) was tested, and the ED50 (Mus musculus [1]) was > 20 mg/kg, the ED50 (Mus musculus [2]; Mus musculus, read-out: ED50) was > 40 mg/kg and the ED50 (Mus musculus [3]) was 5.2 mg/kg. For the same compound, the ED50 (Rattus norvegicus) was > 10 mg/kg.
With `CCC1=Nc2ccccc2CC(c2ccccc2C)N1C` (centres undefined) the ED50 (Mus musculus [2]) was >20 mg/kg, the ED50 (Mus musculus [2]; Mus musculus, read-out: ED50) was > 40 mg/kg and the ED50 (Mus musculus [3]) was 3.1 mg/kg.
In the case of `CC1=Nc2ccccc2CC(c2ccccc2F)N1C` (centres undefined), the ED50 (Mus musculus [1]) is reported as > 20 mg/kg, the ED50 (Mus musculus [2]; Mus musculus, read-out: ED50) is reported as > 40 mg/kg and the ED50 (Mus musculus [3]) is reported as 7.6 mg/kg. The ED50 (Rattus norvegicus) was > 10 mg/kg.
For `CCC1=Nc2ccccc2CC(c2ccc(C)cc2)N1C` (centres undefined), the ED50 (Mus musculus [1]) was > 20 mg/kg, the ED50 (Mus musculus [2]; Mus musculus, read-out: ED50) was > 40 mg/kg and the ED50 (Mus musculus [3]) was 6.1 mg/kg. The ED50 (Rattus norvegicus) was > 10 mg/kg.
`CN(C)CCC=C1c2ccccc2CCc2ccccc21` [AMITRIPTYLINE] showed an ED50 (Mus musculus [3]) of 1.9 mg/kg.
With `CC1=Nc2ccccc2CC(c2ccccc2)N1C` (centres undefined) [DAZEPINIL] the ED50 (Mus musculus [1]) was > 20 mg/kg, the ED50 (Mus musculus [2]; Mus musculus, read-out: ED50) was > 40 mg/kg and the ED50 (Mus musculus [3]) was 2.1 mg/kg. For the same compound, the ED50 (Rattus norvegicus) was > 10 mg/kg.
